A word on the IC50: it is the concentration needed to halve the response being measured.

Drawing on ChEMBL document CHEMBL1124545, “Tricyclic compounds as selective muscarinic receptor antagonists. 3. Structure-selectivity relationships in a series of cardioselective (M2) antimuscarinics” (J Med Chem, 1989), this text covers IC50 and Ratio for 30 molecules.

In experiment [1] the target is T1, Muscarinic acetylcholine receptor M3 (Rattus norvegicus, UniProt P08483). The experiment can be described thus: Binding affinity for glandular muscarinic acetylcholine receptor M3 in rat assayed using 0.3 nM [3H]N-methylscopolamine as radioligand. In short, it runs like this: (§1)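 1 mL homogenate incubated 45 min at 30 °C with 0.3 nM [3H]NMS plus varying unlabeled compound. Bound ligand separated by centrifugation, saline-washed pellet scintillation counted. Nonspecific binding defined with 1 µM racemic QNB. Run in quadruplicate.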

Experiment [2] addresses Muscarinic receptor M2 and M3 (Rattus norvegicus) (UniProt P08483+P10980). Nature of the experiment: Selectivity ratio for glandular muscarinic receptor 3 and cardiac muscarinic receptor 2 in rat.
Experiment [3] concerns the target T2, Muscarinic acetylcholine receptor M2 (Rattus norvegicus, UniProt P10980).
T2 sequence (P10980 whole entry): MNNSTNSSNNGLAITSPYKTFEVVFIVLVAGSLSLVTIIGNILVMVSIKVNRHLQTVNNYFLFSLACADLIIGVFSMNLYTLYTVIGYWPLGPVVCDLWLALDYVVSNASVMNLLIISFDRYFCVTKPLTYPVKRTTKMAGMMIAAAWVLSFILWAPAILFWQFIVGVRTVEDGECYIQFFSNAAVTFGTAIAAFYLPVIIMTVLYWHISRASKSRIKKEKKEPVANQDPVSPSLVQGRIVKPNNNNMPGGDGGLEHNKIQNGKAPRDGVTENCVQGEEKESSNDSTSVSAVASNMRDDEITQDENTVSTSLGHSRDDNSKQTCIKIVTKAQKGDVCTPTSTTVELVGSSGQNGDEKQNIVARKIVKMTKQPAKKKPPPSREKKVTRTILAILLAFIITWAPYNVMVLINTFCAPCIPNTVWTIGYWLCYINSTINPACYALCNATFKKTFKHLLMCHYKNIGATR
Nature of the experiment: Binding affinity to the rat cardiac muscarinic acetylcholine receptor M2 using 0.3 nM [3H]N-methylscopolamine as radioligand. In a few lines: (§2)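 Competition against 0.3 nM [3H]NMS in rat total heart homogenate (1:300 in 100 mM NaCl, 10 mM MgCl2, 20 mM HEPES, pH 7.4, cheesecloth-filtered). 1 mL homogenate incubated 45 min at 30 °C with a range of cold ligand concentrations. Pellets obtained by centrifugation, washed twice with saline, solubilized and counted. Nonspecific binding taken with 1 µM racemic QNB. Quadruplicate assays.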

Experiment [4] relates to Muscarinic acetylcholine receptors M2 & M3 (Rattus norvegicus). The experiment can be described thus: Selectivity ratio for glandular muscarinic receptor 3 and cardiac muscarinic receptor 2 in rat.
For experiment [5], the target named is T2, Muscarinic acetylcholine receptor M2. The experiment can be described thus: Binding affinity of compound for cardiac Muscarinic acetylcholine receptor M2 in rat using 0.3 nM [3H]N-methylscopolamine as radioligand. In short, it runs like this: as §2
Experiment [6] deals with T1, Muscarinic acetylcholine receptor M3. Nature of the experiment: Binding affinity of compound for glandular Muscarinic acetylcholine receptor M3 in rat using 0.3 nM [3H]N-methylscopolamine as radioligand. In short, it runs like this: as §1

Some results are limits rather than exact numbers.

T1 sequence (P08483 whole entry): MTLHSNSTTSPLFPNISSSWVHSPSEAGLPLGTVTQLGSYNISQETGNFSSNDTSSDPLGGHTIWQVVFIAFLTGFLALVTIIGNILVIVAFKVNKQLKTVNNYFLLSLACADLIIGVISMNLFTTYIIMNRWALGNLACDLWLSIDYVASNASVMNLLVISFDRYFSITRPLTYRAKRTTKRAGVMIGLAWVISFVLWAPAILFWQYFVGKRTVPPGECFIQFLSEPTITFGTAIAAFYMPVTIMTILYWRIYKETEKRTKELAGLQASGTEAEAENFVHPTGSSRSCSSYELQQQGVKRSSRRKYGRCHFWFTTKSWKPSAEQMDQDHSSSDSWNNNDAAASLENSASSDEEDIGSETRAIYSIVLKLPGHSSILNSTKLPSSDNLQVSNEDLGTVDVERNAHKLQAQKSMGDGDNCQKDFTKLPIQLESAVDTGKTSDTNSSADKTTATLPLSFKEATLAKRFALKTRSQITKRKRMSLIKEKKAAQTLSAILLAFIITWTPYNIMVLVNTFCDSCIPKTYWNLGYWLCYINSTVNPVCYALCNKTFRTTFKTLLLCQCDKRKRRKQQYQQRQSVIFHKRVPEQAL
Sequence of Muscarinic receptor M2 and M3 (Rattus norvegicus) (P08483 whole entry, looked up, one chain of several): as the sequence (P08483 whole entry) above

On to `CN(C)CC1CCCCN1CC(=O)N1c2ccccc2C(=O)Nc2cccnc21` (centres undefined), for which the IC50 stood at 1 µM in experiment [1] and 0.14 µM in experiment [3]. The Ratio in experiment [2] was found to be 7.1.
Turning to `CCN(CC)CC1CCCCN1CC(=O)N1c2ccc(Cl)cc2C(=O)Nc2cccnc21` (centres undefined), the IC50 in experiment [1] stood at 4 µM; in experiment [3], 0.1 µM. Further, the Ratio in experiment [2] was determined as 40.
Turning to `CCN(CC)CC1CCCCN1CC(=O)N1c2cc(C)ccc2C(=O)Nc2cccnc21` (centres undefined), the concentration for half-maximal inhibition (IC50) is 2 µM in experiment [1] and 0.07 µM in experiment [3]. Besides, the Ratio in experiment [2] amounted to 28.5.
As to `CCN(CC)CC1CCCCN1CC(=O)N1c2ccccc2C(=O)Nc2cccnc21` (stereo in doubt; 28), in experiment [2], the Ratio worked out at 25.
`CCN(CC)CC1CCCN1CC(=O)N1c2ccccc2C(=O)Nc2cccnc21` (centres undefined): the concentration for half-maximal inhibition (IC50) was found to be 2 µM in experiment [1] and 0.15 µM in experiment [3]. Moreover, the Ratio in experiment [2] was 13.
Turning to `CCN(CC)CC1CCCCCN1CC(=O)N1c2ccccc2C(=O)Nc2cccnc21` (centres undefined), the IC50 is 15 µM in experiment [1] and 2 µM in experiment [3]. Also, the Ratio in experiment [2] came out at 7.5.
`CCN(CC)CC1CCCCN1CC(=O)N1c2ccccc2C(=O)Nc2cccnc21` (stereo in doubt; 29) [OTENZEPAD]: the IC50 is 6 µM in experiment [1] and 0.05 µM in experiment [3].
As to `CN(CC1CCCCN1CC(=O)N1c2ccccc2C(=O)Nc2cccnc21)C1CCCCC1` (centres undefined), the IC50 in experiment [1] is 0.15 µM; in experiment [3] it was 0.06 µM. Moreover, the Ratio in experiment [2] came out at 2.5.
`CCN(CC)CC1CCCCN1C(=O)N1c2ccccc2C(=O)Nc2cccnc21` (centres undefined): the IC50 in experiment [1] is above 10 µM; in experiment [3], 5 µM. For the same molecule, the Ratio in experiment [2] is above 2.
`CCN(CC)CC1CCCN(CC(=O)N2c3ccccc3C(=O)Nc3cccnc32)C1` (centres undefined): the figures for the IC50 in experiment [1] and in experiment [3] were 0.3 µM and 0.17 µM, respectively. For the same molecule, in experiment [2], the Ratio amounted to 1.8.
As to `CCN(CC)CCCC1CCCCN1CC(=O)N1c2ccccc2C(=O)Nc2cccnc21` (centres undefined), the IC50 was 0.2 µM in experiment [1] and 0.06 µM in experiment [3]. For the same molecule, the Ratio in experiment [2] is 3.3.
As for `CCNCC1CCCCN1CC(=O)N1c2ccccc2C(=O)Nc2cccnc21` (centres undefined), the values for the IC50 in experiment [1] and in experiment [3] were 3 µM and 0.6 µM, respectively. Also, the Ratio in experiment [2] was 5.
As to `CN(CC1CCCCN1CC(=O)N1c2ccccc2C(=O)Nc2cccnc21)C1CCCCCC1` (centres undefined), the results for the IC50 in experiment [1] and in experiment [3] were 0.07 µM and 0.03 µM, respectively. Besides, the Ratio in experiment [2] came out at 2.3.
For the molecule `CCc1ccc2c(c1)C(=O)Nc1cccnc1N2C(=O)CN1CCCCC1CN(CC)CC` (centres undefined), the values for the half-maximal inhibitory concentration (IC50) in experiment [1] and in experiment [3] were 2 µM and 0.2 µM, respectively. Besides, in experiment [2], the Ratio was found to be 10.
As for `CCN(CC)CC1CCCCN1CC(=O)N1c2ccc(Br)cc2C(=O)Nc2cccnc21` (centres undefined), the IC50 in experiment [1] turned out to be 4 µM; in experiment [3], 0.15 µM. In addition, the Ratio in experiment [2] was found to be 26.6.
For the molecule `O=C1Nc2cccnc2N(C(=O)CN2CCCCC2CN2CCCCC2)c2ccccc21` (centres undefined), in experiment [4], the Ratio was 2.5. The IC50 in experiment [5] was 0.6 µM; in experiment [6], 1.5 µM.
Turning to `CCN(CC)CC1CCCCN1CC(=O)N1c2ccccc2C(=O)Nc2cccnc21` (stereo in doubt; 28) [OTENZEPAD], the IC50 in experiment [1] worked out at 10 µM; in experiment [3], 0.4 µM.
Turning to `CCCN(CCC)CC1CCCCN1CC(=O)N1c2ccccc2C(=O)Nc2cccnc21` (centres undefined), the IC50 was 6 µM in experiment [1] and 1.5 µM in experiment [3]. Also, in experiment [2], the Ratio is 4.
Regarding `CCN(C)CC1CCCCN1CC(=O)N1c2ccccc2C(=O)Nc2cccnc21` (centres undefined), the IC50 in experiment [1] worked out at 1.5 µM; in experiment [3] it was 0.12 µM. Also, the Ratio in experiment [2] is 12.5.
For the molecule `CCN(CC)CC1CCCCN1CC(=O)N1c2ccccc2C(=O)Nc2cccnc21` (stereo in doubt; 10) [OTENZEPAD], the IC50 in experiment [1] was determined as 6 µM.
Consider `CCN(CC)CCC1CCCCN1CC(=O)N1c2ccccc2C(=O)Nc2cccnc21` (centres undefined), for which the half-inhibitory concentration (IC50) is 1 µM in experiment [1] and 0.33 µM in experiment [3]. Besides, the Ratio in experiment [2] stood at 3.
For the molecule `CCN(CC)CC1CCN(CC(=O)N2c3ccccc3C(=O)Nc3cccnc32)CC1`, the IC50 in experiment [1] was 4 µM; in experiment [3] it was 0.8 µM. Further, the Ratio in experiment [2] is 5.
As for `CCN(CC)CC1CCCCN1CC(=O)N1c2ccc(C)cc2C(=O)Nc2cccnc21` (centres undefined), the values for the IC50 in experiment [1] and in experiment [3] were 1 µM and 0.03 µM, respectively. Moreover, in experiment [2], the Ratio was 33.3.
As to `CCCCN(C)CC1CCCCN1CC(=O)N1c2ccccc2C(=O)Nc2cccnc21` (centres undefined), the IC50 in experiment [1] was 0.2 µM; in experiment [3] it was 0.1 µM. Besides, the Ratio in experiment [2] came out at 2.
Take `CCN(CC)CC1CCCCN1CC(=O)N1c2ccccc2C(=O)Nc2cccnc21` (stereo in doubt; 10): the Ratio in experiment [2] was 42.8.
With `O=C1Nc2cccnc2N(C(=O)CN2CCCCC2CN2CCOCC2)c2ccccc21` (centres undefined), the IC50 is 4 µM in experiment [1] and above 1 µM in experiment [3]. Further, the Ratio in experiment [2] is below 4.
For the molecule `CCN(CC)CC1CCCCN1CC(=O)N1c2cc(Cl)ccc2C(=O)Nc2cccnc21` (centres undefined), the Ratio in experiment [2] came out at 37.5. Further, the IC50 in experiment [3] is 0.04 µM.
Turning to `CCN(CC)CC1CCCCN1CCC(=O)N1c2ccccc2C(=O)Nc2cccnc21` (centres undefined), the IC50 came out at 0.6 µM in experiment [1] and 0.22 µM in experiment [3]. In experiment [2], the Ratio was determined as 2.7.
As for `O=C1Nc2cccnc2N(C(=O)CN2CCCCC2CN2CCCC2)c2ccccc21` (centres undefined), the IC50 stood at 1.5 µM in experiment [1] and 0.56 µM in experiment [3]. Also, the Ratio in experiment [2] was 2.7.
Turning to `CCN(CC)CC1CCCCN1CC(=O)N1c2ccccc2C(=O)Nc2cccnc21` (stereo in doubt; 29), the Ratio in experiment [2] came to 120.
